# Source: PubChem BioAssay (Johns Hopkins Ion Channel Center)
# Kir21 inh: blocks the mouse Kir2.1 inward-rectifier potassium channel. 0.85% of 310,000 active. P35561. HEK293-Kir2.1, FluxOR thallium flux fluorescence; stronger effect = lower value. AID 1672. B-score at 10 µM;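 active = fluorescence ratio B-score at or below minus 3 SD of library scores, with starting-brightness B-score within 2 SD, cut at about -4.2 in these data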;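 note: channel flux triggered by added potassium and thallium sulfate stimulus; B-score of peak minus minimum fluorescence over baseline after thallium stimulus; more negative B-score means stronger Kir2.1 block with less thallium influx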
# KCNQ1 pot: potentiators or activators of human KCNQ1 potassium channel | P51787 | CHO-K1 KCNQ1, thallium flux FluxOR fluorescence; stronger effect = higher value | B-score at 10 µM | 0.35% of 310,000 active | AID 2648;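 active = fluorescence ratio B-score, a plate-corrected score, at least three library SD, with initial intensity B-score within 5 SD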
#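 Schedule – 37 °C overnight plating, 90-min dark dye load, 20-min compound pretreatment · System – stable KCNQ1 CHO-K1 line · Probe or stimulus – thallium- and potassium-containing depolarizing buffer · Measured by – kinetic FluxOR fluorescence, 10 s baseline plus 110 s post-stimulus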
# KCNQ1 inh: inhibitors of human KCNQ1 potassium channel; P51787; B-score at 10 µM; 1.3% of 310,000 active; CHO-K1 KCNQ1, FluxOR thallium flux fluorescence; stronger effect = higher value;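 active = compounds whose thallium flux B-score, printed positive for inhibition, exceeds three library SD while starting fluorescence stays within three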;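 note: channel opened by potassium depolarization with thallium stimulus after 20 min compound exposure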
# KCNK3 inh: human KCNK3 channel inhibition, primary screen; CHO-KCNK3 thallium flux, FluxOR fluorescence; stronger effect = lower value; O14649; 0.84% of 340,000 active; AID 602410; B-score at 10 µM;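 active = B-score under library mean minus 4 SD, starting fluorescence ratio at most library mean plus 5 SD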;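 note: more negative B-score means stronger inhibition of thallium flux through KCNK3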
# KCNK9 inh: blocks the human KCNK9 two-pore domain potassium channel; B-score at 10 µM; 1.2% of 310,000 active; HEK293 KCNK9, FluxOR thallium flux fluorescence; stronger effect = lower value; Q9NPC2; AID 488922;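 active = ratio B-score over 3 SD below the library mean, with starting fluorescence within 5 SD of its mean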;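 note: negative B-score means less thallium flux so channel inhibition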
# hERG rescue: compounds protecting human hERG from proarrhythmic drug block; activation (rescue from dofetilide block), less the hit threshold, % at 10 µM; CHO-hERG, FluxOR thallium flux, dofetilide IC70 present; 0.51% of 310,000 active; Q12809; AID 1511;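 active = activation above the mean of controls blocked by dofetilide plus 5 SD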;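 note: thallium influx through hERG after potassium depolarization seen as dye fluorescence rise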
# Target sequence (Q12809 whole entry, looked up): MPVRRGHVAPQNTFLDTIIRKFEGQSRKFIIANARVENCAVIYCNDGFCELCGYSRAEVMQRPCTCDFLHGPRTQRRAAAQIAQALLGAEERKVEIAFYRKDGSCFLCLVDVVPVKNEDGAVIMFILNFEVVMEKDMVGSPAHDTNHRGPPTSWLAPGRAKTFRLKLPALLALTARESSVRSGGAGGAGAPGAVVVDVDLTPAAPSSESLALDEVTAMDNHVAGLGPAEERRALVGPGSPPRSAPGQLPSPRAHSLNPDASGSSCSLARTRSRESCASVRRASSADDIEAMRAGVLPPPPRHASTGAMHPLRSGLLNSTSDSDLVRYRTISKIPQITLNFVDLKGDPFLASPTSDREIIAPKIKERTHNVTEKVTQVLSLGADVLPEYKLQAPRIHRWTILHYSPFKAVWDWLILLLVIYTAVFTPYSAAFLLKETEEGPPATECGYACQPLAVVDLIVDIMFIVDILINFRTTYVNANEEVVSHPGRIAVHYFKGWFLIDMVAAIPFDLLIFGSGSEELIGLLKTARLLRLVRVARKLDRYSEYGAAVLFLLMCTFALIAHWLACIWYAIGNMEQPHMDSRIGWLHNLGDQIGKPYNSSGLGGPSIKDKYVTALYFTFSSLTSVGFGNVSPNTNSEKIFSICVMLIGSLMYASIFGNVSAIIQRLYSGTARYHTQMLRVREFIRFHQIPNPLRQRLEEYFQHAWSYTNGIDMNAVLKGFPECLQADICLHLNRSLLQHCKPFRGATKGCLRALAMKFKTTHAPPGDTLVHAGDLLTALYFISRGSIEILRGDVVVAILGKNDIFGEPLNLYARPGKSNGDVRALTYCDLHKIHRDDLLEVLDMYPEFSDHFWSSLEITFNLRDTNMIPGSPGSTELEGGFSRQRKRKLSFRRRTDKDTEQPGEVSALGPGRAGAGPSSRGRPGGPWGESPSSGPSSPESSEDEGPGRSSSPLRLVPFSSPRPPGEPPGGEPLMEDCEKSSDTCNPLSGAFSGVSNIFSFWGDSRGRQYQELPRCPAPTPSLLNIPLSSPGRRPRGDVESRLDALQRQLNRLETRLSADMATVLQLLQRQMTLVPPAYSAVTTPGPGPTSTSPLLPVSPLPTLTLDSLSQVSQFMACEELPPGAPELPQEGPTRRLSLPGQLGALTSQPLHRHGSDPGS
# KCNK9 block conf: human KCNK9 inhibitor confirmation; shares compounds with KCNK9 inh; HEK293 KCNK9 cells, FluxOR thallium flux fluorescence; inhibition, % at 10 µM; 43% of 4,900 active; AID 492992;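 active = thallium signal inhibited by more than 5 SD of the compound-free buffer control wells, on both duplicate plates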
# Kir2-1 spec: mouse Kir2.1 off-target activity of KCNK9 modulators | inhibition, % at 10 µM | AID 492993 | 4% of 4,900 active | Kir2.1 cells, FluxOR thallium flux fluorescence | shares compounds with KCNK9 inh;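 active = thallium signal drop more than 5 SD beyond the mean of the no-compound control wells, seen in both duplicate plates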;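 note: signal is fluorescence rise after thallium addition divided by baseline fluorescence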
# HEK293 Tl ctr: second check of KCNK9 modulator effects in non-induced HEK293 cells | shares compounds with KCNK9 inh | AID 492997 | inhibition, % at 10 µM | FluxOR thallium flux | 40% of 4,900 active;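 active = thallium signal drop beyond 5 SD of the untreated control mean, on both duplicate plates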
# Numbers stand for hits; – = inactive; · = no result given. An excerpt weighted towards active compounds, which were near 3.8% of everything screened.
SMILES,Kir21 inh,KCNQ1 pot,KCNQ1 inh,KCNK3 inh,KCNK9 inh,hERG rescue,KCNK9 block conf,Kir2-1 spec,HEK293 Tl ctr
Cc1cc(S(=O)(=O)N2CCCC(N(C)CCc3ccccn3)C2)c(C)cc1Cl (stereo not given),–,–,–,–,–,–,–,–,–
CC/C(=C/c1sc2ccccc2[n+]1CC)SC,–,–,–,–,–,–,·,·,·
COc1cccc(NC(=S)N(Cc2ccco2)C(C)c2ccco2)c1 (stereo not given),–,–,–,–,–,–,·,·,·
O=c1c(/C=N/OCc2ccc(Cl)cc2Cl)c[nH]n1-c1cccc(Cl)n1,–,–,7,–,–,–,–,–,–
C=C(C)Cn1c(SCC#N)nc2ccccc2c1=O,–,–,–,–,–,–,·,·,·
CCn1c(COc2ccccc2OC)nc2ccccc21,–,–,–,–,–,–,·,·,·
CCN1/C(=C/c2sc(-c3ccccc3C)c[n+]2C)Sc2ccccc21,-7.6,–,11,-10,-13,–,69%,64%,28%
COc1ccc(C2C(C(=O)c3ccco3)=C(O)C(=O)N2CCCn2ccnc2)c(OC)c1 (stereo not given),–,–,–,–,–,–,·,·,·
COc1ccc(C(=O)N(C)C2CCCCC2)cc1S(=O)(=O)N1CCOCC1,·,·,·,–,·,·,·,·,·
Cc1ccccc1NC(=S)NCc1ccc2[nH]c3c(c2c1)CCCC3,–,–,–,–,–,–,–,–,–
CCOC(=O)c1[nH]c(C)c(C(=O)OCC(=O)N2CC(=O)Nc3ccccc32)c1C,–,–,–,–,–,–,·,·,·
O=S(=O)(CS(=O)(=O)c1ccccc1)c1ccccc1,·,·,·,–,·,·,·,·,·
COc1cccc(CNC(=O)c2cccc(NC(=O)C3=C(C)OCCS3)c2)c1,–,–,–,–,-8.88,–,50.0%,–,–
Cc1cccc(CCNC(=O)c2oc3c(C)c(C)ccc3c2C)n1,–,–,–,–,–,–,·,·,·
O=[N+]([O-])c1ccc(Oc2c(F)c(F)nc(N3CCCC3)c2F)cc1,–,–,7,–,–,–,–,–,–
COc1ccccc1/C=C/CN1CCSCC1,–,–,–,–,–,–,·,·,·
COc1ccc(OCC(=O)NNC(=O)c2ccc3c(=O)n4c(nc3c2)CCC4)cc1,–,–,–,–,–,–,·,·,·
COCc1ccc(C(=O)OC(C)C(=O)Nc2c(C)n(C)n(-c3ccccc3)c2=O)cc1 (stereo not given),·,·,·,–,·,·,·,·,·
CN[C@H](C)C(=O)NC[C@H]1O[C@@H](n2cnc3c(N)ncnc32)[C@H](O)[C@@H]1O,·,·,·,–,·,·,·,·,·
O=C(/C=C\c1ccccc1)NCC(=O)N/N=C/c1ccc(O)cc1O,–,–,–,–,–,–,·,·,·
CC(=O)Nc1cccc(NC(=O)c2c(-c3c(Cl)cccc3Cl)noc2C)c1,–,–,–,–,–,–,·,·,·
O=C1CC(N(CCc2ccccc2)C(=S)Nc2cc(Cl)ccc2Cl)C(=O)N1c1c(Cl)cccc1Cl (stereo not given),–,–,–,–,-9.58,–,42.0%,–,–
CC(C)OC(=O)CSc1nnc(SCc2cccc3ccccc23)s1,–,–,–,–,–,–,–,–,–
COc1ccc(O)c(C(=O)c2cc(C(=O)NCCc3ccccc3)c(=O)n(CCc3ccccc3)c2)c1,–,–,–,–,–,–,–,–,–
COc1cccc(Cn2cnc3c(NS(=O)(=O)c4cccc(Cl)c4Cl)c(C)c(C)cc32)c1,–,–,–,–,-12.6,–,72.0%,–,–
SMILES,Kir21 inh,KCNQ1 pot,KCNQ1 inh,KCNK3 inh,KCNK9 inh,hERG rescue,KCNK9 block conf,Kir2-1 spec,HEK293 Tl ctr
CN(Cc1ccc2ccccc2c1)C(=O)c1ccc(C(F)(F)F)cc1,–,–,–,–,–,–,–,–,38.0%
Cc1cccc(NC(=S)NC(=O)C(c2ccccc2)c2ccccc2)n1,–,–,–,–,–,–,·,·,·
CCOC(=O)C1CCCN(Cc2ccc(OCC)cc2)C1 (stereo not given),–,–,–,–,–,–,·,·,·
N#CCCSc1nc(N2CCOCC2)c2c(c1C#N)CCCC2,–,–,–,–,–,–,·,·,·
CC1(C)NC(=O)N(CC(O)COc2ccccc2C(=O)Nc2ccccc2)C1=O (stereo not given),–,–,–,–,-14.7,–,58.0%,–,–
CCc1nnc(NC(=O)C2Cc3ccccc3CN2S(=O)(=O)c2c(C)c(C)cc(C)c2C)s1 (stereo not given),–,–,–,–,-12.7,–,–,–,31.5%
COc1cc(/C=C(\NC(C)=O)C(=O)Nc2ccc(NC(C)=O)cc2)ccc1OC(C)=O,–,–,–,–,–,–,·,·,·
Cc1ccc(NC2CCCN(C(=O)c3cn4cccc(C)c4n3)C2)cc1C (stereo not given),–,–,–,–,–,–,–,–,–
CCOC(=O)n1c(=O)n(Cc2ccc(Cl)cc2Cl)c2ccccc21,–,–,–,–,-17,–,76%,–,–
O=C(c1cccs1)N1CCc2c([nH]c3ccccc23)C1c1ccccn1 (stereo not given),–,–,–,–,-9,–,–,–,–
Cc1ccc(NC(=O)CSc2nc3ccccc3nc2N2CCCC2)cc1,–,–,–,–,–,–,–,–,–
CCCCCCCn1c2c(c(=N)c3c1CCC3)CCCC2,-6.47,–,6,–,-9.85,–,69.5%,77.5%,36.5%
COc1cccc(CC2(CO)CCCN(Cc3ccc(OC)c(C)c3OC)C2)c1 (stereo not given),–,–,–,–,–,–,–,–,–
O=C(COc1ccccc1)N=C1SC2CS(=O)(=O)CC2N1c1ccc(F)cc1 (stereo not given),–,–,–,–,–,–,·,·,·
Cc1noc(C)c1CSc1nc2sc(C)c(C)c2c(=O)n1-c1ccccc1,–,–,–,–,–,–,·,·,·
O=C(CSc1nc2ccc(NC(=O)CSc3nnnn3-c3ccccc3)cc2s1)Nc1ccccc1,–,–,–,–,–,–,·,·,·
O=c1[nH][nH]c(-c2ccccc2O)c1C(C[N+](=O)[O-])c1ccc(Br)cc1 (stereo not given),–,–,–,–,–,–,·,·,·
COC(=O)C1=C(C)N(Cc2ccc(C)cc2)C(=O)/C1=C\c1ccc(O)c(OC)c1,–,–,–,–,-8.9,–,62%,–,40%
COc1ccc2nc(C)cc(N3CCN(S(=O)(=O)c4ccccc4F)CC3)c2c1,·,·,·,–,·,·,·,·,·
COc1ccc(-c2csc(NC(=O)c3ccccc3Br)c2C(=O)O)cc1,–,–,–,–,–,–,·,·,·
OCC1(Cc2ccccc2)CCCN(Cc2cn[nH]c2-c2ccccc2)C1 (stereo not given),–,–,–,–,–,–,·,·,·
CCc1ccc(OCCNC(=O)c2ccccc2SCc2ccccc2)cc1,–,–,7,–,–,–,–,–,37.0%
COc1ccc(S(=O)(=O)N2CCN(C/C=C/c3ccccc3)CC2)cc1F,–,–,–,–,–,–,–,–,–
